{"source": "paper PMC12766539", "about": "(Molecular pharmaceutics, 2022)", "key": {"[1]": {"test_system": "31 clinical strains of S. aureus (5 methicillin-susceptible, 26 resistant)", "assay": "MIC against a panel of 31 clinical strains of S. aureus", "assay_type": "cell-based, Staphylococcus aureus", "conditions": "~10^5 CFU/mL, negative control", "how_it_was_run": "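Exponential-phase bacteria were diluted to ~10⁵ CFU/mL in TSB or MHB and added to serially diluted test compound (in water). Plates were incubated at 37°C for 20 h and growth was read as absorbance at 600 nm. Water-only wells served as the untreated control and medium as the blank.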"}, "[2]": {"test_system": "pUC19 plasmid", "assay": "DNA gel retardation experiment", "assay_type": "binding", "conditions": "two peptide concentrations (Figure S2)"}, "[3]": {"test_system": "S. aureus USA300 LAC infection", "assay": "Invertebrate wax moth infection model", "assay_type": "in vivo, Galleria mellonella", "conditions": "64 mg/kg, 1×10^6 CFU/insect, 30 per group, 5 days", "how_it_was_run": "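Galleria mellonella larvae (~250 mg; 30 per group) were injected with test compound at 64 mg/kg in phosphate buffer 2 h before infection with S. aureus USA300 at 1×10⁶ CFU/insect. Larvae were kept at room temperature and scored live or dead daily for 5 days. Survival was compared by log-rank test.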"}}, "data": [{"sequence": "RIVQRIKDFL [RI-10]", "values": [{"measurement": "inhibitory activity at 32 μM", "setting": "[1]", "result": "did not show any inhibitory activity"}, {"measurement": "DNA retardation in the well", "setting": "[2]", "result": "unable to retard DNA"}, {"measurement": "protection of the animals from infection-caused death", "setting": "[3]", "result": "did not protect the animals"}]}]}
